Laboratory results from ChEMBL document CHEMBL4725472, “Synthesis and Evaluation of Ginkgolic Acid Derivatives as SUMOylation Inhibitors” (ACS Med Chem Lett, 2020).
The source made the active and inactive calls. The calls are words filed in the database; no cut-off is given here.

Legend:
[1] = biological target: Small ubiquitin-related modifier 1 (Homo sapiens) (UniProt P63165); assay: Inhibition of SUMO1 (unknown origin) assessed as reduction in SUMOylated RanGAP1 level at 50 uM incubated for 60 mins by western blot analysis
Small ubiquitin-related modifier 1 (Homo sapiens), sequence (P63165 whole entry): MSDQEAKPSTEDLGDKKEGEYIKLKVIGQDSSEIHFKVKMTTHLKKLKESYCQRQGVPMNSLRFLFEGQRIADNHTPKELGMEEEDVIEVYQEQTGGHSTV
Procedure, shortened: (§1)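 Cell-free RanGAP1 SUMOylation reaction; compounds dissolved in the reaction medium at 50 μM for the initial screen, then retested at 5 μM.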

[2] = biological target: Small ubiquitin-related modifier 1 (Homo sapiens) (UniProt P63165); assay: Inhibition of SUMO1 in human PC3 cells assessed as reduction in SUMOylation level at 10 to 20 uM measured after 24 hrs by western blot analysis; assay type: cell-based; conditions: PC-3, dose microM 10-20, time 24.0 hrs
PC-3 [3] = assay: Induction of autophagy-mediated apoptosis in human PC3 cells assessed as increase in cleave PARP level at 10 uM measured after 24 hrs by western blot analysis; assay type: functional, cell-based
Procedure, shortened: (§2)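 PC3 cells treated at 10 or 20 μM; cleaved PARP and LC3II levels assessed by immunoblot as apoptosis and autophagy markers.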

PC-3 [4] = assay: Induction of autophagy in human PC3 cells assessed as increased of LC3-II level at 10 uM incubated for 24 hrs by Western blot analysis; assay type: functional, cell-based; procedure, shortened: as §2
[5] = biological target: Small ubiquitin-related modifier 2 (Homo sapiens) (UniProt P61956); assay: Inhibition of SUMO2 in human PC3 cells assessed as reduction in SUMOylation level at 10 uM measured after 24 hrs by western blot analysis; assay type: cell-based; conditions: PC-3
Small ubiquitin-related modifier 2 (Homo sapiens), sequence (P61956 whole entry): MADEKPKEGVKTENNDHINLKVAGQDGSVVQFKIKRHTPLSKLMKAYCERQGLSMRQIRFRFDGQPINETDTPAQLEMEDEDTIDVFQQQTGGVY

PC3 (Homo sapiens) = assay: Cytotoxicity against human PC3 cells assessed as cell death at 10 to 20 uM incubated for 24 hrs by crystal violet staining based spectrophotometric analysis; conditions: dose microM 10-20, time 24.0 hrs
PC-3 [6] = assay: Induction of autophagy in human PC3 cells assessed as increased of LC3-II level at 20 uM incubated for 24 hrs by Western blot analysis; assay type: functional, cell-based; procedure, shortened: as §2
[7] = biological target: Small ubiquitin-related modifier 1 (Homo sapiens) (UniProt P63165); assay: Inhibition of SUMO1 in human MDA-MB-231 cells assessed as reduction in SUMOylation level at 10 uM measured after 24 hrs by western blot analysis; assay type: cell-based
PC-3 [8] = assay: Induction of autophagy-mediated apoptosis in human PC3 cells assessed as increase in cleave PARP level at 20 uM measured after 24 hrs by western blot analysis; assay type: functional, cell-based; procedure, shortened: as §2
[9] = biological target: Small ubiquitin-related modifier 1 (Homo sapiens) (UniProt P63165); assay: Inhibition of SUMO1 (unknown origin) assessed as reduction in SUMOylated RanGAP1 level at 5 uM incubated for 60 mins by western blot analysis; procedure, shortened: as §1
MDA-MB-231 = assay: Cytotoxicity against human MDA-MB-231 cells assessed as reduction in cell viability incubated for 48 hrs by crystal violet staining based spectrophotometric analysis; assay type: functional; conditions: MDA-MB-231, 48 h
Procedure, shortened: (§3)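 PC3 and MDA-MB-231 cells exposed to compounds for 48 h at 10 or 20 μM; viability compared with nontreated cells (significance P ≤ 0.05); IC50 values determined in both lines; at least three independent experiments, mean ± SEM.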

PC-3 [10] = assay: Cytotoxicity against human PC3 cells assessed as reduction in cell viability incubated for 48 hrs by crystal violet staining based spectrophotometric analysis; assay type: functional; conditions: PC-3, 48 h; procedure, shortened: as §3

## CCCCCCCCCCCCCCCc1ccc(C(=O)O)c(O)c1
[1]
  inhibition: inactive

## CCCCCCCCCCCCC/C=C/c1ccc(C(=O)O)c(O)c1
[1]
  inhibition: inactive

## CCCCCCCCC/C=C/c1ccc(C(=O)O)c(O)c1
[1]
  inhibition: inactive

## CCCCCCCCCCCCCc1cccc(O)c1C(=O)O
[1]
  inhibition: Active
[2]
  inhibition: Active
PC-3 [3]
  Activity: Active
PC-3 [4]
  Activity: Active
[5]
  inhibition: Active
PC3 (Homo sapiens)
  Activity: Active
PC-3 [6]
  Activity: Active
[7]
  inhibition: Active
PC-3 [8]
  Activity: Active

## CCCCCCCCC/C=C/c1cccc(C(=O)O)c1O
[1]
  inhibition: inactive

## CCCCCCCCC/C=C/c1cccc(O)c1C(=O)O
[1]
  inhibition: Active
[2]
  inhibition: Active
PC-3 [3]
  Activity: Active
PC-3 [4]
  Activity: Active
[5]
  inhibition: Active
PC3 (Homo sapiens)
  Activity: Active
PC-3 [6]
  Activity: Active
[9]
  inhibition: Active
[7]
  inhibition: Active
PC-3 [8]
  Activity: Active

## CCCCCCCCCCCCCCCc1cccc(C(=O)O)c1O
[1]
  inhibition: inactive

## CCCC/C=C/c1cccc(O)c1C(=O)O
[1]
  inhibition: inactive

## CCCCCCCCCCCc1ccc(C(=O)O)c(O)c1
[1]
  inhibition: inactive

## CCCCCCCCCCC/C=C/c1cccc(O)c1C(=O)O
[1]
  inhibition: Active
[2]
  inhibition: Active
PC-3 [3]
  Activity: Active
PC-3 [4]
  Activity: Active
MDA-MB-231
  IC50: 8.2 µM
PC-3 [10]
  IC50: 10.8 µM
[5]
  inhibition: Active
PC3 (Homo sapiens)
  Activity: Active
PC-3 [6]
  Activity: Active
[9]
  inhibition: Active
[7]
  inhibition: Active
PC-3 [8]
  Activity: Active

## CCCCCCCCCCCCCc1ccc(O)c(C(=O)O)c1
[1]
  inhibition: inactive

## CCCCCCCCCCCCC/C=C/c1ccc(O)c(C(=O)O)c1
[1]
  inhibition: inactive

## CCCCCCCCCCC/C=C/c1ccc(C(=O)O)c(O)c1
[1]
  inhibition: inactive

## CCCCCCCCCCC/C=C/c1ccc(O)c(C(=O)O)c1
[1]
  inhibition: inactive

## CCCCCCCCCCCCC/C=C/c1cccc(C(=O)O)c1O
[1]
  inhibition: inactive

## CCCCCCCCCCCc1ccc(O)c(C(=O)O)c1
[1]
  inhibition: inactive

## CCCCCCc1cccc(O)c1C(=O)O
[1]
  inhibition: inactive

## CCCCCCCCCCCCCc1ccc(C(=O)O)c(O)c1
[1]
  inhibition: inactive

## CCCCCCCCCCCc1cccc(O)c1C(=O)O
[1]
  inhibition: Active
[2]
  inhibition: Active
PC-3 [3]
  Activity: Active
PC-3 [4]
  Activity: Active
[5]
  inhibition: Active
PC3 (Homo sapiens)
  Activity: Active
PC-3 [6]
  Activity: Active
[7]
  inhibition: Active
PC-3 [8]
  Activity: Active

## CCCCCCCCCCCc1cccc(C(=O)O)c1O
[1]
  inhibition: inactive

## CCCCCCCCC/C=C/c1ccc(O)c(C(=O)O)c1
[1]
  inhibition: inactive

## CCCCCCCCCCCCCCCc1cccc(O)c1C(=O)O
[1]
  inhibition: Active

## CCCCCC/C=C/c1cccc(O)c1C(=O)O
[1]
  inhibition: inactive

## CCCCCCCCc1cccc(O)c1C(=O)O
[1]
  inhibition: inactive

## CCCCCCCCCCC/C=C/c1cccc(C(=O)O)c1O
[1]
  inhibition: inactive

## CCCCCCCCCCCCC/C=C/c1cccc(O)c1C(=O)O
[1]
  inhibition: Active

## CCCCCCCCCCCCCCCc1ccc(O)c(C(=O)O)c1
[1]
  inhibition: inactive

## CCCCCCCCCCCCCc1cccc(C(=O)O)c1O
[1]
  inhibition: inactive
[2]
  inhibition: inactive
PC-3 [3]
  Activity: inactive
PC-3 [4]
  Activity: inactive
MDA-MB-231
  IC50: 12.8 µM
PC-3 [10]
  IC50: 14.8 µM
PC-3 [6]
  Activity: Active
[7]
  inhibition: inactive
PC-3 [8]
  Activity: Active
